# Screening results as filed in PubChem.
# Rev-erbA mod: modulators of human Rev-erb alpha DNA binding. P20393. Rev-erbα–FITC-DNA binding, fluorescence polarization, 90 min. activity, % at 10 µM. 370,000 tested, 0.79% active;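 active = activity above about 14%, limit read from the data; passing the limit was not always enough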;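 note: 0% = DMSO wells with 35 nM protein and 100% = DMSO wells with 750 nM protein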
# Neddylation inh: cullin neddylation inhibition | P61081+Q13564 | TR-FRET cullin neddylation, biochemical | calls only at 25 µM | 360,000 tested, 0.58% active | AID 651699; in the data active = inhibition above about 36%
# PG9 Ab binder: PG9 antibody binding by small molecule; 360,000 tested, 0.43% active; TR-FRET gp120-PG9 antibody binding; inhibition, % at 6.7 µM; AID 624416; in the data active = inhibition above about 8.5%
# NR2E3 ag-1: agonists of human NR2E3 nuclear receptor. CHO-S Gal4-NCOR/VP16-NR2E3 two-hybrid, luciferase. inhibition of corepressor binding, % at 3.98 µM. 360,000 tested, 0.35% active. AID 602229;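 active = inhibition above the mean of all tested compounds plus 3 SD, cut at about 70% in these data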;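 note: 0% = DMSO with NR2E3 transfected cells and 100% = cells lacking NR2E3 construct; higher means lower luciferase signal from less NR2E3 corepressor binding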
# Target sequence (Q9Y5X4 whole entry, looked up, the tested form may be a part): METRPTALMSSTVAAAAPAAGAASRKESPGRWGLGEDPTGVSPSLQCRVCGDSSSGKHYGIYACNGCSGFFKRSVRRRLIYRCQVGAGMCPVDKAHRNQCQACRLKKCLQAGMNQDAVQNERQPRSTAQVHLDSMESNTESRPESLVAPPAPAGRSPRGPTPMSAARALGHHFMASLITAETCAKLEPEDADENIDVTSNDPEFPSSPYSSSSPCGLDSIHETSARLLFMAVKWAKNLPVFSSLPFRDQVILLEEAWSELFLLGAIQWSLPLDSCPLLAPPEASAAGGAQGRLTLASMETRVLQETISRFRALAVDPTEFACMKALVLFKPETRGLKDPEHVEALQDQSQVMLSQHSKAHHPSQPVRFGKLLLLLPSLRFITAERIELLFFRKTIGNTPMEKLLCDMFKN
# NR2E3 ag-2: activates human photoreceptor nuclear receptor NR2E3 | inhibition of corepressor binding, % at 4.78 µM | GST-NR2E3/biotin-RetCOR TR-FRET, 1536-well | AID 2300 | Q9Y5X4 | 320,000 tested, 0.12% active;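 active = percent inhibition above the cutoff of mean plus 3 SD of all tested compounds, set per screening campaign, cut at about 20% in these data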;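 note: 0% = DMSO wells and 100% = biotin wells as full block of FRET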
#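 Assay system: NR2E3–RetCOR corepressor complex. Quantity: 1.35 nM GST-NR2E3. Buffer or medium: pH 7.5 Tris-based buffer. Reagent: biotinylated RetCOR corepressor at 7 nM final. Schedule: 5 h at 4 °C. Detection: TR-FRET, emission read at 617 and 671 nm. Replicates: one well per compound, singlicate testing.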
# NR1D1 mod conf: confirmation of modulators of human Rev-erb alpha DNA binding | Rev-erb alpha FITC-DNA binding, fluorescence polarization, 90 min | activation, % at 25 µM | 3,000 tested, 61% active | shares compounds with Rev-erbA mod | AID 1259319;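 active = activation at or above a set limit, or at least 3 SD above the negative control mean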;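 note: 0% = 35 nM protein with DMSO and 100% = 750 nM protein high control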
# RORg counter: affects RORgamma DNA binding in a Rev-erb alpha counter-screen; IC50, µM; purified RORgamma protein-FITC-DNA binding, fluorescence polarization; 910 tested, 8% active; AID 1259320; shares compounds with Rev-erbA mod;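 active = Compounds whose fitted half-maximal concentration for disrupting protein-DNA binding is below 10 micromolar; the record names Rev-erb in its text, so the target is in doubt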
# Numbers without * were called inactive; i = inactive; nt = no result shown. Rows were chosen to be rich in hits. Some 2% of all compounds tested hit in one or more screens of this group.
SMILES,Rev-erbA mod,Neddylation inh,PG9 Ab binder,NR2E3 ag-1,NR2E3 ag-2,NR1D1 mod conf,others
CN(CC(=O)Nc1ccc(F)cc1)S(=O)(=O)c1ccc2c(c1)c(=O)n(C)c(=O)n2C,-1,i,0,0,-4,nt,
CNc1ncnc2c1ncn2[C@H]1CN(CCc2ccccc2)C[C@@H](CO)O1,-2,i,0,-19,nt,nt,
O=C1c2ccccc2C(Nc2ccc(S(=O)(=O)N3CCCCC3)cc2)N1c1ccccn1 (stereo not given),25*,i,-1,-29,4,21*,
NS(=O)(=O)c1ccc(CCNC(=O)c2cc3ccccc3s2)cc1,23*,i,-1,7,-1,6,
Fc1ccc(NC(=S)NN=Cc2ccccc2Cl)cc1,3,i,-2,-85,nt,nt,
CCOC(=O)c1c(-c2ccsc2)csc1N,-4,i,1,2,3,nt,
NS(=O)(=O)c1ccc(CCNc2ccn3nc(-c4cccc(C(F)(F)F)c4)cc3n2)cc1,28*,i,-1,-12,nt,9,
CCCCN1CC(=O)N2[C@H](C[C@@]3(n4ccc5ccccc54)c4ccccc4N(S(=O)(=O)c4ccccc4)[C@@H]23)C1=O,10,nt,nt,nt,nt,nt,
COC(=O)Cn1c(=NC(=O)c2cccc(OC)c2)sc2cc(OC)ccc21,31*,i,0,-48,1,23*,
COc1ccccc1C(=O)Nc1ccc(Oc2ncnc3sc(-c4ccccc4)cc23)cc1,46*,i,1,3,-2,21*,
O=C(NC(=S)Nc1ccc2oc(-c3ccncc3)nc2c1)c1ccccc1F,37*,i,-1,-18,-5,16,
N#C/C(=C/c1ccc(Sc2nc3ccccc3[nH]2)o1)c1cccc(F)c1,-2,i,3,23,1,nt,
COc1ccc(-c2ccc(-c3noc(C)n3)c(OC)n2)cc1,27*,i,-5,-38,2,7,
COC(=O)c1cc(NC(=O)c2ccccc2)c(=O)oc1/C=C/Nc1ccc(Oc2ccccc2)cc1,33*,i,0,11,nt,6,
C(=Cc1nc2ccccc2o1)c1ccc2c(c1)OCO2,4,nt,0,-102,nt,nt,
N[C@H](C(=O)O)[C@H](O)c1ccc(O)c(O)c1,-44,nt,nt,nt,nt,nt,
O=S1(=O)c2ccc(N3CCN(Cc4ccccc4F)CC3)cc2Oc2ccccc2CN1Cc1cn(Cc2ccccc2C(F)(F)F)nn1,3,nt,nt,nt,nt,nt,
N#Cc1c(NC(=O)CSc2nc3c(c(C(F)(F)F)n2)CCc2ccccc2-3)sc2c1CCCC2,40*,i,1,-8,-1,23*,
Cc1coc(NC(=O)CSc2nc(-c3ccc(Cl)cc3)cc(C(F)(F)F)c2C#N)n1,78*,i,0,-14,-2,66*,RORg counter=>40
Cc1ccnc2c1ccc1ccccc12,2,i,-3,-20,-3,nt,
Cc1ccc(-n2c(SCC(=O)Nc3ccc(Oc4ccccc4)cc3)nnc2-c2ccco2)cc1,-5,nt,nt,nt,nt,nt,
O=C(COc1ccc(/C=N/NC(=O)c2cc3ccccc3o2)cc1Br)Nc1ccccc1,19*,nt,-63,-7,-21,26*,
Cc1ccc(C(=O)Nc2nnc(-c3ccc(C(C)(C)C)cc3)s2)cc1,26*,i,-1,-31,1,3,
N#Cc1c(-c2cccs2)cc(-c2cccs2)[nH]c1=O,4,i,6,-14,10,nt,
COCCNC(=O)C1Nc2ccc(C(F)(F)F)cc2C2C=CCC12 (stereo not given),1,i,0,-3,3,nt,
SMILES,Rev-erbA mod,Neddylation inh,PG9 Ab binder,NR2E3 ag-1,NR2E3 ag-2,NR1D1 mod conf,others
COc1ccc2c(c1)c(=O)c(C(=O)c1ccc(F)cc1)cn2CC(=O)Nc1ccc(F)cc1,33*,i,7,-11,8,26*,
Cc1cccc(N2CCN(c3ccc4cc(S(=O)(=O)N5CCCCC5)ccc4n3)CC2)c1C,101*,i,-1,5,-1,50*,RORg counter=>40
CSc1nc2ccc3nc(NC(=O)c4ccccc4)sc3c2s1,38*,i,1,-46,1,6,
O=C(OCc1cn(Cc2ccccc2F)nn1)N1CCOCC1,-1,nt,nt,nt,nt,nt,
COc1ccc2cc(CCN3C(=O)c4ccccc4C3=O)c(=O)[nH]c2c1,28*,i,1,-3,2,20*,
CCOC(=O)C1C[C@@H](O)C=CC1=O (stereo not given in full),3,nt,nt,nt,nt,nt,
COc1ccc(NS(=O)(=O)c2cc(N)ccc2N2CCCC2)cc1,11,i,-2,-35,nt,nt,
Cc1ccc(Cl)c2sc(NC(=O)C3=COCCO3)nc12,-2,i,-2,-58,1,nt,
CCOC(=O)c1sc(NC(=O)c2ccc(S(=O)(=O)N(CC)CC)cc2)nc1C,152*,i,0,-3,0,94*,RORg counter=>40
N#Cc1ccc(Cn2ccc3ccc(-c4ccc5ccn(Cc6ccccc6)c5c4)cc32)cc1,7,nt,nt,nt,nt,nt,
CN1OC[C@@H]2CN(Cc3ccc4c(c3)OCO4)[C@H](c3ccc(N4CCCCC4)cc3)C[C@@H]21,9,i,-3,12,nt,nt,
N#CC(C(=O)NCCc1ccccc1)c1nc2ccccc2nc1N1CCCCC1 (stereo not given),36*,i,0,2,-1,11,
CC(C(=O)NCC1CCCO1)N(C(=O)c1snc(C(N)=O)c1N)c1ccccc1 (stereo not given),1,i,2,4,-1,nt,
COc1cn(-c2ccccc2)nc1C(=O)Nc1ccc(C)cc1,2,i,0,-69,2,nt,
CCOC(=O)CSc1nc(-c2ccc3c(c2)OCO3)ccc1C#N,20*,nt,2,-59,0,17*,
CC(=O)c1sc(NC(=O)c2ccc(F)cc2)nc1-c1ccccc1,18,i,4,-15,1,nt,
Brc1ccc2nc(-c3ccc(CN4CCC(c5nc6ccccc6[nH]5)CC4)cc3)c(-c3ccccc3)nc2c1,16*,nt,-1,nt,nt,12*,
Cc1cccc(OCC(=O)NC(=S)Nc2ccccc2N2CCOCC2)c1C,40*,i,-1,-17,1,4,
NS(=O)(=O)c1ccc(NC(=O)CSc2nc3ccccc3c(=O)n2-c2ccc(Br)cc2)cc1,12,nt,nt,nt,nt,nt,
Cc1ccc(-c2nc(NC(=O)c3ccc(S(=O)(=O)N(CCC#N)CCC#N)cc3)sc2-c2ccccc2)cc1,26*,i,-2,-23,1,18*,
Cc1cc(C)cc(NC(=S)N2CCN(c3ncc(C(F)(F)F)cc3Cl)CC2)c1,-4,i,0,16,1,nt,
CSC1=C(C#N)C(c2ccccc2C)C(C#N)=C(N)N1 (stereo not given),27*,i,-3,-5,0,14,
